In PMC9073091 (RSC Advances, 2019):
Where no end group is shown, it is not given here.

Experiments:
[1] = Pharmacokinetic study after subcutaneous administration; assay type: in vivo, Sprague-Dawley rats
In short: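 Twelve Sprague-Dawley rats (6 female, 6 male; 200 ± 20 g) were housed SPF at 22 ± 2 °C on a 12 h light–dark cycle and fasted about 12 h. Each received a single subcutaneous dose of 10 mg kg−1. Orbital blood was taken into pre-acidified EDTA-K2 tubes at 0, 0.5, 1, 2, 3, 5, 10, 20, 30, 45 and 60 min and iced; plasma was spun and analysed by UHPLC-MS/MS (LLOQ 0.1 ng mL−1). Non-compartmental analysis; mean ± SD.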

[2] = Stability of SP in acidified rat plasma and blood; assay type: in vitro ADME
In short: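 Blood was acidified with 0.3% perchloric acid. Low- and high-level samples (five replicates each) were held as follows: whole blood at 0 °C for 1 h; […] for 1 h before processing; extracts at 25 °C for 1 h; reconstituted samples in the autosampler at 4 °C for 24 h; plasma at −70 °C for 60 days; and three freeze–thaw cycles (−70 °C to ambient). Read-out was accuracy as deviation from nominal, with acceptance within 15%.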

Stability = assay type: in vitro ADME; conditions: rat
In short: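 Rat blood was spiked at 150 ng mL−1 to compare three stabilisation factors. Anticoagulant (EDTA-K2 or heparin sodium) was tested at 25 °C and 0 °C. Protease inhibitors (pepstatin A, aprotinin, cOmplete cocktail, AEBSF) were tested at 25 °C. Acidification with H2SO4 or HClO4 (0.1–0.3%) was tested at 25 °C and 0 °C. Samples were taken before and at 2, 5, 10, 20, 30 and 60 min, precipitated with organic solvent, centrifuged and analysed by UHPLC-MS/MS. Half-lives were calculated.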

[3] = rats, subcutaneous 10 mg kg^−1, mean ± SD, n = 12

With GQTYTSG [SP, GQTYTSG] the Tmax ([1]; rat, in vivo, sc, 10 mg/kg) was 1.75 min, the half-life ([1]; rat, in vivo, sc, 10 mg/kg) was under 10 min and the “CL (apparent total plasma clearance)” value [1, 3] was 17.9 ± 9.96 L/min. For the same substance, the “Vz (total volume of distribution)” value [1, 3] was 230 ± 118 L, the “Accuracy (stability)” value ([2]; blood, blood stability (0 °C for 1 h), 0.5 ng mL^−1) was 114.4% and the “Accuracy (stability)” value ([2]; blood, blood stability (0 °C for 1 h), 300 ng mL^−1) was 104.1%. The “Accuracy (stability)” value ([2]; plasma, auto-sampler stability (4 °C for 24 h), 0.25 ng mL^−1) was 110.0%, the “Accuracy (stability)” value ([2]; plasma, auto-sampler stability (4 °C for 24 h), 150 ng mL^−1) was 106.7% and the “Accuracy (stability)” value ([2]; plasma, freeze–thaw stability (three cycles), 0.25 ng mL^−1) was 106.4%. The “Accuracy (stability)” value ([2]; plasma, freeze–thaw stability (three cycles), 150 ng mL^−1) was 94.7%, the “Accuracy (stability)” value ([2]; plasma, long-term stability (−70 °C for 60 days), 0.25 ng mL^−1) was 96.1% and the “Accuracy (stability)” value ([2]; plasma, long-term stability (−70 °C for 60 days), 150 ng mL^−1) was 94.0%. For the same substance, the “Accuracy (stability)” value ([2]; plasma, post-preparation stability (25 °C for 1 h), 0.25 ng mL^−1) was 90.8%, the “Accuracy (stability)” value ([2]; plasma, post-preparation stability (25 °C for 1 h), 150 ng mL^−1) was 105.3% and the “Accuracy (stability)” value ([2]; plasma, short-term stability (0 °C for 1 h), 0.25 ng mL^−1) was 96.4%. The “Accuracy (stability)” value ([2]; plasma, short-term stability (0 °C for 1 h), 150 ng mL^−1) was 96.0%, the half-life (Stability; half-life of SP in blood samples, blood acidified with 0.3% HClO4 (v/v), 0 °C) was over 350 min and the half-life (Stability; half-life, 25 °C, in vitro) was under 10 min. The half-life (Stability; whole blood, half-life of SP in blood samples, EDTA-K2 as anticoagulant, samples kept at 0 °C) was 11.5 ± 0.22 min and the half-life (Stability; whole blood, half-life of SP in blood samples, blood acidified with 0.3% H2SO4 (v/v), 0 °C) was over 350 min.
